Source: paper PMC8669655 (ACS Infectious Diseases, 2021)
Converted amounts (≈) assume the structure as drawn. “Also recorded” adds a separate entry of the source.

Experiments:
[1] = system: E. coli ATCC25922; assay: Checkerboard assay with rifampicin; type: cell-based, Escherichia coli; conditions: E. coli ATCC25922 (wild-type)
In short: (§1)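 Broth microdilution checkerboard in LB: serial dilutions of test compound and rifampicin combined, in triplicate. Inoculum from a single blood-agar colony, grown in LB at 37 °C to OD600 0.5, diluted to 2.0 × 10^6 CFU/mL stock, 50 μL added per 100 μL well. Sealed plates incubated 20 h, 37 °C, 600 rpm shaking. OD600 read after resuspension. FICI from MICs alone and in combination; ≤0.5 taken as synergy.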

[2] = system: E. coli BW25113; assay: MIC assay; type: cell-based; conditions: Escherichia coli
In short: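 Broth microdilution per CLSI in LB. Test compound serially diluted twofold from a 2× stock. Inoculum from a single blood-agar colony, grown in LB at 37 °C to OD600 0.5, diluted to 2.0 × 10^6 CFU/mL stock, then added 1:1. Plates sealed with breathable seal, incubated 20 h at 37 °C, 600 rpm. MIC read visually after brief centrifugation. Six growth and six sterility controls.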

[3] = system: E. coli BW25113; assay: OM permeabilization assay using NPN; type: cell-based, Escherichia coli; conditions: 60 min, relative to 100 μg/mL colistin
In short: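 Log-phase cells (overnight LB culture diluted 50×, grown to OD600 0.5) pelleted and resuspended to OD600 1.0 in 5 mM HEPES with 20 mM glucose. Test compound serially diluted in triplicate. NPN stock (0.5 mM in acetone) diluted 12.5× in buffer and added. Fluorescence read after 60 min, ex 355 nm / em 420 nm. Uptake % = (F − buffer blank)/(colistin 100 μg/mL − blank) × 100. Compound + NPN no-cell controls included.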

[4] = system: A. baumannii ATCC17978; assay: Checkerboard assay with rifampicin; type: cell-based, Acinetobacter baumannii; conditions: listed as pentamidine (1)
In short: as §1

[5] = system: P. aeruginosa ATCC27853; assay: Checkerboard assay with rifampicin; type: cell-based, Pseudomonas aeruginosa; conditions: listed as pentamidine (1)
In short: as §1

[6] = system: E. coli W3110; assay: Checkerboard assay with rifampicin; type: cell-based, Escherichia coli; conditions: E. coli W3110 (wild-type)
In short: as §1

[7] = system: E. coli EQASmcr-2 (EQAS 2016 KP37); assay: Checkerboard assay with rifampicin; type: cell-based, Escherichia coli; conditions: E. coli EQASmcr-2 (polymyxin-resistant)
In short: as §1

[8] = system: K. pneumoniae ATCC13883; assay: Checkerboard assay with rifampicin; type: cell-based, Klebsiella pneumoniae; conditions: listed as pentamidine (1)
In short: as §1

[9] = system: E. coli EQASmcr-1 (EQAS 2016 412016126); assay: Checkerboard assay with rifampicin; type: cell-based, Escherichia coli; conditions: E. coli EQASmcr-1 (polymyxin-resistant)
In short: as §1

[10] = system: E. coli 552060.1; assay: Checkerboard assay with rifampicin; type: cell-based, Escherichia coli; conditions: E. coli 552060.1 (wild-type clinical isolate)
In short: as §1

[11] = system: E. coli EQASmcr-3 (EQAS 2017 2013-SQ352); assay: Checkerboard assay with rifampicin; type: cell-based, Escherichia coli; conditions: E. coli EQASmcr-3 (polymyxin-resistant), listed as pentamidine (1)
In short: as §1

[12] = system: rat L6 muscle cell line; conditions: cited from earlier work

N=C(N)c1cccc(OCc2ccc(COc3cccc(C(=N)N)c3)cc2)c1 [compound 23b, 3,3′-[1,4-Phenylenebis(methyleneoxy)]dibenzenecarboximidamide]
FICI [1]: 0.156

N=C(N)c1ccc(OCCSCCOc2ccc(C(=N)N)cc2)cc1 [compound 15, 4,4′-((Thiobis(ethane-2,1-diyl))bis(oxy))dibenzimidamide]
MIC ([2]; BW25113, compound alone): > 200 µg/mL

N=C(N)c1ccc(OCCCCCCCOc2ccc(C(=N)N)cc2)cc1 [compound 10, 4,4′-(Heptane-1,7-diylbis(oxy))dibenzimidamide]
MIC ([2]; BW25113, compound alone): 200 µg/mL (≈ 543 µM)

N=C(N)c1ccc(OCc2ccccc2COc2ccc(C(=N)N)cc2)cc1 [compound 21, 4,4′-((1,2-Phenylenebis(methylene))bis(oxy))dibenzimidamide]
NPN uptake (OM disruption), in words [3]: dose-dependent increase in the fluorescent signal | MIC ([2]; BW25113, 20 h, compound alone): > 200 µg/mL

N=C(N)c1ccc(OCCCCCOc2ccc(C(=N)N)cc2)cc1 [compound 1, 4,4′-(Pentane-1,5-diylbis(oxy))dibenzimidamide, reference compound]
FICI [4]: ≤0.125 | MIC ([2]; BW25113, compound alone): ≥ 200 µg/mL | FICI [1]: 0.313 | FICI [5]: ≤0.500 | FICI ([6]; listed as pentamidine (1)): ≤0.188 | FICI [7]: 0.375 | FICI [8]: ≤0.125 | FICI ([9]; listed as pentamidine (1)): ≤0.250 | FICI [10]: 0.375 | FICI [11]: ≤0.188

N=C(N)c1ccc(OCCCOc2ccc(C(=N)N)cc2)cc1 [compound 9, 4,4′-(Propane-1,3-diylbis(oxy))dibenzimidamide]
MIC ([2]; BW25113, compound alone): ≥ 200 µg/mL

N=C(N)c1ccc(OCc2ccc3ccc(COc4ccc(C(=N)N)cc4)cc3c2)cc1 [compound 24, 4,4′-((Naphthalene-2,7-diylbis(methylene))bis(oxy))dibenzimidamide]
toxicity against a rat L6 muscle cell line [12]: significant toxicity

N=C(N)c1ccc(OCCS(=O)(=O)CCOc2ccc(C(=N)N)cc2)cc1 [compound 16, 4,4′-((Sulfonylbis(ethane-2,1-diyl))bis(oxy))dibenzimidamide]
MIC ([2]; BW25113, compound alone): > 200 µg/mL

N=C(N)c1ccc(OCc2cccc(COc3ccc(C(=N)N)cc3)c2)cc1 [compound 22, 4,4′-((1,3-Phenylenebis(methylene))bis(oxy))dibenzimidamide]
NPN uptake (OM disruption), in words [3]: dose-dependent increase in the fluorescent signal; also recorded: stronger effect than PMBN | MIC ([2]; BW25113, 20 h, compound alone): > 200 µg/mL | FICI [1]: 0.094 | FICI [6]: 0.313 | FICI [7]: 0.313 | FICI [9]: 0.188 | FICI [10]: 0.250
